Activity calls are given as the source filed them. No cut-off for these calls is given here.
Legend:
HepG2 [1] = experiment: Upregulation of Nur77 expression in human HepG2 cells at 2 uM incubated for 6 hrs by Western blot analysis; format: functional, cell-based
How it was run: (§1)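 HepG2, QGY-7703 and SMMC-7721 cells treated with the indicated concentrations for 6 h. HepG2 also given 2.0 µM over a time course. Lysis in RIPA with protease and phosphatase inhibitors; 40-80 µg protein by SDS-PAGE, nitrocellulose transfer. Membranes blocked with 5% milk, primary antibody overnight, HRP secondary, chemiluminescence. GAPDH as loading control.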

HepG2 [2] = experiment: Antitumor activity against human HepG2 cells xenografted in BALB/c mouse assessed as induction of ER stress by measuring increase in TRB3 level in tumor tissue at 10 to 20 mg/kg/day, ip administered for 15 days by western blot analysis; format: functional, organism-based; settings: dose 10-20 mg/kg/day, time 15.0 day
How it was run: (§2)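 HepG2 cells (5×10^6) injected subcutaneously into flanks of 4-week-old male Balb/c nude mice. At about 100 mm³, 15 mice were randomized to vehicle, 10 or 20 mg/kg i.p. once daily for 15 days. Tumors were then excised for immunostaining of paraffin sections (5 μm) or for western blot.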

HepG2 [3] = experiment: Induction of endoplasmic reticulum stress in human HepG2 cells assessed as increase in PDI protein expression at 2 uM incubated for 6 hrs by confocal microsocopic analysis; format: functional, cell-based
How it was run: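 HepG2, or HepG2 plus shNur77 HepG2, treated with 2.0 µM for 6 h, fixed in 4% paraformaldehyde 20 min, permeabilised 0.1% Triton X-100, blocked in 5% BSA, stained with PDI antibody and imaged by confocal fluorescence microscopy.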

HepG2 [4] = experiment: Antitumor activity against human HepG2 cells xenografted in BALB/c mouse assessed as induction of ER stress by measuring increase in TRB3 level in tumor tissue at 10 to 20 mg/kg/day, ip administered for 15 days by immunohistochemical analysis; format: functional, organism-based; settings: dose 10-20 mg/kg/day, time 15.0 day; how it was run: as §2
HepG2 [5] = experiment: Induction of apoptosis in human HepG2 cells transfected with shRNA assessed as live cells at 2 uM incubated for 12 hrs by Annexin V-FITC/PI staining based flow cytometry (reference value: 92.6%); format: functional
QGY-7703 [6] = experiment: Upregulation of Nur77 expression in human QGY-7703 cells incubated for 6 hrs by Western blot analysis; format: functional, cell-based; settings: dose 0.5-2 µM; how it was run: as §1
QGY-7703 [7] = experiment: Induction of endoplasmic reticulum stress in human QGY-7703 cells assessed as increase in CHOP protein expression incubated for 12 hrs by Western blot analysis; format: functional, cell-based; settings: dose 0.5-2 µM
How it was run: (§3)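 HepG2, QGY-7703 and SMMC-7721 treated with graded concentrations for 12 h. Lysed in RIPA with inhibitors; 40-80 µg protein separated by SDS-PAGE, blotted to nitrocellulose, blocked 1 h in 5% milk, primary antibodies overnight (LC3, Beclin1, Bip, CHOP, TRB3), HRP secondaries, chemiluminescence.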

L02 = experiment: Cytotoxicity against human L02 cells assessed as reduction in cell viability incubated for 48 hrs by MTT assay; format: cell-based; settings: L02, 48 h
How it was run: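 MTT assay after 48 h exposure at six concentrations, range chosen by cytotoxicity. Inhibition = (ODcontrol − ODtest)/ODcontrol × 100%; IC50 is the concentration halving OD versus untreated cells. Means ± SD of three independent determinations. HepG2 and SMMC-7721 grown in DMEM, QGY-7703 and LO2 in RPMI 1640, with 10% FBS at 37 °C.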

HepG2 [8] = experiment: Induction of autophagy in human HepG2 cells assessed as increase in LC3-II expression at 2 uM measured after 4 to 6 hrs by Western blot analysis; format: functional, cell-based; settings: time 4-6 hrs
How it was run: (§4)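 HepG2 exposed to 2.0 µM over a time course; Nur77, Bip, p-EIF2a, TRB3 and LC3 levels followed by Western blot of RIPA lysates.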

HepG2 [9] = experiment: Inhibition of colony formation in human HepG2 cells at 2 uM incubated for 24 hrs measured after cell culturing for 15 days in normal medium by crystal violet staining based assay; format: functional; settings: time 16.0 day
How it was run: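 500 HepG2, QGY-7703 or SMMC-7721 cells per well allowed to attach 24 h, exposed to DMSO or 2.0 µM for 24 h, then grown 15 days in plain medium. Colonies fixed 30 min in 4% paraformaldehyde, stained 15 min with 0.1% crystal violet, photographed and counted.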

HepG2 [10] = experiment: Induction of apoptosis in human HepG2 cells assessed as increase in PARP cleavage at 2 uM measured after 12 hrs by Western blot analysis
QGY-7703 [11] = experiment: Induction of endoplasmic reticulum stress in human QGY-7703 cells assessed as increase in bip protein expression incubated for 12 hrs by Western blot analysis; format: functional, cell-based; settings: dose 0.5-2 µM; how it was run: as §3
[12] = target: T1, Nuclear receptor subfamily 4immunitygroup A member 1 (Homo sapiens, UniProt P22736); experiment: Binding affinity to Nur77 ligand binding domain (unknown origin) at 10 uM by surface plasmon resonance analysis; settings: filed as modulator
T1 sequence (P22736 whole entry, the tested form may be a part): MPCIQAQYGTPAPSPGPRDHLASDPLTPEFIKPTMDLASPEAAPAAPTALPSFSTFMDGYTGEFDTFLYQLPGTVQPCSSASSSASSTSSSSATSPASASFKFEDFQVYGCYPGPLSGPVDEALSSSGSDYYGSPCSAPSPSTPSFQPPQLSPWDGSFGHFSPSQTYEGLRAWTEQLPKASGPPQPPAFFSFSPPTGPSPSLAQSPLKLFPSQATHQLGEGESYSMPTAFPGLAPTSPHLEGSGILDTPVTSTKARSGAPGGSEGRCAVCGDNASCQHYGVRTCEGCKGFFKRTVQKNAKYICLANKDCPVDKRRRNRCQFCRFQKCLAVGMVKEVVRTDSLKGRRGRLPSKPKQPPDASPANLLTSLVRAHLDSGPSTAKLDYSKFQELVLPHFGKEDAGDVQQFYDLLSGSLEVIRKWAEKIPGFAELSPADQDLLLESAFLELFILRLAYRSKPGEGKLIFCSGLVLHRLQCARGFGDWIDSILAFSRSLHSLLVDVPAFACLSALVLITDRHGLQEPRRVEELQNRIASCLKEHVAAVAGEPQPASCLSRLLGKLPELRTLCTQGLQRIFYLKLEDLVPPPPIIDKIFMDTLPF
How it was run: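 Single-concentration SPR screen at 10.0 µM against Nur77-LBD; binding given as RU response.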

HepG2 [13] = experiment: Induction of morphological changes in human HepG2 cells assessed as reduction in cell number at 1 to 2 uM incubated for 6 to 12 hrs by phase contrast microscopic analysis; format: functional, cell-based; settings: dose 1-2 µM, time 6-12 hrs
How it was run: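 HepG2 cells given graded concentrations; morphology monitored at set time points by phase-contrast optical microscopy.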

HepG2 [14] = experiment: Antitumor activity against human HepG2 cells xenografted in BALB/c mouse assessed as tumor growth inhibition at 10 mg/kg/day, ip administered for 15 days; format: functional; settings: 360 h, time 15 day
How it was run: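 Subcutaneous flank xenograft of 5×10^6 HepG2 cells in 4-week-old male Balb/c nude mice. At about 100 mm³, 15 mice were randomized into three groups: vehicle, 10 or 20 mg/kg i.p. daily for 15 days. Tumor size was measured every day, and tumors were excised and weighed at the end.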

SMMC-7721 [15] = experiment: Induction of autophagy in human SMMC-7721 cells assessed as increase in LC3-II expression measured after 12 hrs by Western blot analysis; format: functional, cell-based; settings: dose 0.5-2 µM; how it was run: as §3
HepG2 [16] = experiment: Induction of endoplasmic reticulum stress in human HepG2 cells assessed as increase in bip expression at 2 uM measured after 1 to 4 hrs by Western blot analysis; format: functional, cell-based; settings: time 1-4 hrs; how it was run: as §4
[17] = target: T1, Nuclear receptor subfamily 4immunitygroup A member 1; experiment: Modulation of Nur77 in human HepG2 cells assessed as induction of mitochondrial translocation at 2 uM incubated for 6 hrs by Mito-tracker based confocal microscopy; settings: Mitochondria, filed as modulator
How it was run: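 HepG2 cells given 2.0 µM for 6 h, then stained with anti-Nur77 antibody plus Mito-tracker. Cells fixed in 4% paraformaldehyde for 20 min, permeabilized with 0.1% Triton X-100, blocked with 5% BSA. Anti-Nur77 (1:500) for 1 h, then FITC- or Cy3-conjugated anti-rabbit IgG for 1 h. Imaged by confocal microscopy.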

HepG2 [18] = experiment: Induction of endoplasmic reticulum stress in human HepG2 cells assessed as increase in p-EIF2a expression at 2 uM measured after 1 to 4 hrs by Western blot analysis; format: functional, cell-based; settings: time 1-4 hrs; how it was run: as §4
SMMC-7721 [19] = experiment: Antiproliferative activity against human SMMC-7721 cells assessed as reduction in cell viability at 2 uM by MTT assay; format: functional, cell-based; settings: time 12-48 hrs, TDE = time-dependent effect
How it was run: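 Cells treated with 2.0 µM over a time course; viability read by MTT. HepG2, SMMC-7721 kept in DMEM, QGY-7703 in RPMI 1640, with 10% FBS at 37 °C and 5% CO2.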

COc1cccc2c(Nc3ccc4[nH]c(C(=O)N/N=C/c5ccc(SC)cc5)cc4c3)cc(C)nc12
Activity (HepG2 [1]): Active
Activity (HepG2 [2]): Active
Activity (HepG2 [3]): Active
Activity (HepG2 [4]): Active
Activity (HepG2 [5]): 59.8%
Activity (QGY-7703 [6]): Dose-dependent effect
Activity (QGY-7703 [7]): Dose-dependent effect
IC50 (L02): > 20 µM
Activity (HepG2 [8]): Active
inhibition (HepG2 [9]): Active
Activity (HepG2 [10]): Active
Activity (QGY-7703 [11]): Dose-dependent effect
Activity [12]: 91.6 RU
Activity (HepG2 [13]): Active
inhibition in vivo at 10 mg/kg/day (HepG2 [14]): 36.7%
Activity (SMMC-7721 [15]): Dose-dependent effect
Activity (HepG2 [16]): Active
Activity [17]: Active
Activity (HepG2 [18]): Active
Activity (SMMC-7721 [19]): Tde

Source: ChEMBL document CHEMBL4765399, “Design, synthesis, and biological evaluation of 5-((8-methoxy-2-methylquinolin-4-yl)amino)-1H-indole-2-carbohydrazide derivatives as novel Nur77 modulators” (Eur J Med Chem, 2020)
